Reference: paper PMC3246390 (Organic & biomolecular chemistry, 2011)
“Also recorded” adds a separate entry of the source. Read-outs that look alike come from different tables or passages of the source.

How the values were obtained:
[1] = target: T1, mouse Vα14Vβ8.2 NKT TCR (glycolipid presented by mouse CD1d) (Mus musculus, UniProt P11609); type: binding; conditions: for Kass / Kdiss: Langmuir 1:1 model; for Kdiss: TCR dissociation from mouse CD1d-glycolipid complex
T1 sequence (P11609 19-297): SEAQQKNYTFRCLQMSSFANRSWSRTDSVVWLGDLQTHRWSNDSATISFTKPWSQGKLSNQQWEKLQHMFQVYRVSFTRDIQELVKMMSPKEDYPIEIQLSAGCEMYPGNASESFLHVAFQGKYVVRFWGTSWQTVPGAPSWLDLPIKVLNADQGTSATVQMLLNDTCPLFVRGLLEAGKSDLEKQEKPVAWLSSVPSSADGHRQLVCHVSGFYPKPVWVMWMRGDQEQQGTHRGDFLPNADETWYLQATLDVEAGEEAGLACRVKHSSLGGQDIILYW
T1 sequence (P01887 21-119 partner): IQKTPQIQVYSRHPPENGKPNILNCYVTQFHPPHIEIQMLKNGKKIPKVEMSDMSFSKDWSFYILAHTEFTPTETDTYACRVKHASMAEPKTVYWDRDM
T1 sequence (P01849 1-110 partner): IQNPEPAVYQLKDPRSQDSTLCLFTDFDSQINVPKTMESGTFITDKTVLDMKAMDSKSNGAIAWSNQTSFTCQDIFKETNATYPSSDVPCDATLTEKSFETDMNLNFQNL

mice [2] = conditions: cited from earlier work
mice [3] = type: in vivo; conditions: 5 µg intraperitoneal; for cytokine secretion (INF-γ and IL-4): IL-4 at 4h and INF-γ at 16h
In short: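 Each mouse received an intraperitoneal injection of 5 µg glycolipid (6"-modified α-GalCer analogues, galacturonic acid and α-d-fucopyranosyl types). Serum IL-4 was measured at 4 h and serum INF-γ at 16 h after injection.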

mice [4] = conditions: i.v. administration; cited from earlier work
[5] = test system: lung and breast cancer in mice; conditions: lung and breast cancer (GSL-1’: mice bearing lung cancer, equal doses); cited from earlier work
[6] = SPR, TCR binding to mouse CD1d-glycolipid complex
[7] = read-out: KD(Kdiss/Kass), SPR, TCR binding to mouse CD1d-glycolipid complex

## 1-O-(6-deoxy-α-D-galactopyranosyl)-2-hexacosylamino-octadecane-1,3,4-triol [compound 4]
[1]; [6]
  Kass: 80000 ± 3000 M⁻¹ s⁻¹
[1]; SPR
  Kdiss: 0.00526 ± 0.00029 s⁻¹
[1]; [7]
  Kd: 64.8 ± 6 nM
Mice [2]
  IFN-γ induction compared to α-GalCer: superior to α-GalCer

## 1-O-(6-deoxy-α-D-galactopyranosyl)-2-hexacosylamino-octadecane-1,3,4-triol [compound 12]
[1]; [6]
  Kass: 100000 ± 20000 M⁻¹ s⁻¹
[1]; SPR
  Kdiss: 0.00648 ± 0.0018 s⁻¹
[1]; [7]
  Kd: 74.4 ± 25 nM
Mice [3]; serum
  cytokine secretion (INF-γ and IL-4): weak cytokine secretion; also recorded: low cytokine release

## 1-O-(α-D-galactopyranosyluronate)-2-hexacosylamino-octadecane-1,3,4-triol [compound 13]
[1]; [6]
  Kass: 100000 ± 9000 M⁻¹ s⁻¹
[1]; [7]
  Kd: 165 ± 38.3 nM
Mice [3]; serum
  cytokine secretion (INF-γ and IL-4): minor cytokine secretion
Mice [4]
  secretion of INF-γ compared to α-GalCer: drastically lower secretion of INF-γ
[5]
  efficacy towards cancer compared to α-GalCer: more effective

## CCCCCCCCCCCCCCCCCCCCCCCCCC(=O)N[C@@H](CO[C@H]1O[C@H](CO)[C@H](O)[C@H](O)[C@H]1O)[C@H](O)[C@H](O)CCCCCCCCCCCCCC [KRN7000 (1), α-galactosylceramide, reference compound]
[1]
  Kd: 11.2 ± 0.2 nM
[1]; read-out: Kass
  kon: 130000 M⁻¹ s⁻¹
[1]; read-out: Kdiss
  koff: 0.00145 s⁻¹

## CCCCCCCCCCCCCCC(O)C(O)C(CO[C@H]1O[C@H](C(=O)O)[C@H](O)[C@H](O)[C@H]1O)NC(=O)CCCCCc1ccccc1 (stereo partly drawn) [compound 14, 1-O-(α-D-galactopyranosyluronate)-2-(6-phenylhexanoyl)amino-octadecane-1,3,4-triol]
[1]; [6]
  Kass: 110000 ± 6000 M⁻¹ s⁻¹
[1]; SPR
  Kdiss: 0.00811 ± 0.0012 s⁻¹
[1]; [7]
  Kd: 75.3 ± 15.2 nM
Mice [3]; serum
  cytokine secretion (INF-γ and IL-4): abolishes all activity; also recorded: low cytokine release

## α-C-GalCer [compound 3, reference compound]
Mice [3]; INF-γ versus IL-4
  Th1/Th2 polarization: no polarization
Mice [3]; serum, measured at 4h
  IL-4 secretion (Th2 response): strong Th2 response
Mice [3]; serum, measured at 16h
  INF-γ secretion: superior INF-γ inducer
